Measured values published in ChEMBL document CHEMBL3865827, “A novel class of ethacrynic acid derivatives as promising drug-like potent generation of anticancer agents with established mechanism of action” (Eur J Med Chem, 2016).
Values belong to the compound of their own block, whether it stands above or below them. The source made the active and inactive calls. The calls are words filed in the database; no cut-off is given here.

What was measured:
[1] = tested on: HL-60; test: Selectivity index, ratio of IC50 for Cyprinus carpio EPC to IC50 for human HL60 cells
[2] = tested on: HL60 (Homo sapiens); test: Effect on 24 hrs pretreated human HL60 cells assessed as reduction in endogenous GSH content at 7 uM measured for 60 mins by fluorescence assay; conditions: HL-60
[3] = Cytotoxicity against human HL60 cells assessed as reduction in cell viability after 24 hrs by MTS assay; type: functional, cell-based; conditions: HL-60, 24 h
[4] = tested on: HCT-116; test: Induction of necrosis in human HCT116 cells assessed as increase in LDH release at 7 uM after 24 to 48 hrs by fluorescence assay; type: functional, cell-based
[5] = tested on: HL-60; test: Antiproliferative activity against human HL60 cells at 7 uM after 24 hrs by viacount-reagent based FACS analysis
[6] = Antiproliferative activity against human KB cells after 24 to 72 hrs by MTS assay; type: functional, cell-based
Method in brief: (§1)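 Cells plated, then dosed 24 h later with compounds in DMSO (1% final; controls DMSO alone), exposed 24 or 72 h. Proliferation inhibition measured as previously reported (MTS/NADH reagent). IC50 from duplicate experiments over 0.5 nM–100 µM. KB grown in D-MEM with 10% fetal calf serum, penicillin, streptomycin, fungizone, 5% CO2; other lines in complete RPMI. EPC are quiescent Cyprinus carpio endothelial progenitor cells.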

[7] = Antiproliferative activity against human HL60 cells after 24 to 72 hrs by MTS assay; type: functional, cell-based; conditions: HL-60
Method in brief: as §1

[8] = tested on: MRC5; test: Induction of necrosis in human MRC5 SV2 cells assessed as increase in LDH release at 7 uM after 24 to 48 hrs by fluorescence assay; type: functional, cell-based
[9] = tested on: KB; test: Selectivity index, ratio of IC50 for Cyprinus carpio EPC to IC50 for human KB cells
[10] = tested on: HL-60; test: Induction of necrosis in human HL60 cells assessed as increase in LDH release at 7 uM after 48 hrs by fluorescence assay; type: functional, cell-based
[11] = Antiproliferative activity against Cyprinus carpio EPC after 24 to 72 hrs by MTS assay
[12] = tested on: KB; test: Induction of necrosis in human KB cells assessed as increase in LDH release at 7 uM after 24 to 48 hrs by fluorescence assay; type: functional, cell-based
[13] = Antiproliferative activity against human PC3 cells after 24 to 72 hrs by MTS assay; type: functional, cell-based; conditions: PC-3
[14] = Cell cycle arrest in human HL60 cells assessed as accumulation at G2/M phase at 2.5 uM after 48 hrs by propidium iodide-staining based FACS analysis (reference value: 2.2 %); type: functional; conditions: HL-60
Method in brief: (§2)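 HL60 cells, 25,000 per well, exposed 24 and 48 h to 2.5 µM compounds; controls DMSO (1% final). Propidium iodide staining, flow cytometry; fractions in sub-G1, G0/G1, S and G2/M quantified.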

[15] = Cell cycle arrest in human HL60 cells assessed as accumulation at sub G1 phase at 2.5 uM after 48 hrs by propidium iodide-staining based FACS analysis (reference value: 1.4 %); type: functional; conditions: HL-60
Method in brief: as §2

[16] = Cell cycle arrest in human HL60 cells assessed as accumulation at S phase at 2.5 uM after 48 hrs by propidium iodide-staining based FACS analysis (reference value: 52.6 %); type: functional; conditions: HL-60
Method in brief: as §2

[17] = Cell cycle arrest in human HL60 cells assessed as accumulation at G2/M phase at 2.5 uM after 24 hrs by propidium iodide-staining based FACS analysis (reference value: 5.1 %); type: functional; conditions: HL-60
Method in brief: as §2

[18] = Antiproliferative activity against human SKOV3 cells after 24 to 72 hrs by MTS assay; type: functional, cell-based; conditions: SK-OV-3
[19] = Antiproliferative activity against human MCF7 cells after 24 to 72 hrs by MTS assay; type: functional, cell-based
[20] = Cell cycle arrest in human HL60 cells assessed as accumulation at sub G1 phase at 2.5 uM after 24 hrs by propidium iodide-staining based FACS analysis (reference value: 2.6 %); type: functional; conditions: HL-60
Method in brief: as §2

[21] = Antiproliferative activity against human HCT116 cells after 24 to 72 hrs by MTS assay; type: functional, cell-based; conditions: HCT-116
[22] = Antiproliferative activity against human OVCAR8 cells after 24 to 72 hrs by MTS assay; type: functional, cell-based; conditions: OVCAR-8
[23] = Cell cycle arrest in human HL60 cells assessed as accumulation at G0/G1 phase at 2.5 uM after 24 hrs by propidium iodide-staining based FACS analysis (reference value: 43.5 %); type: functional; conditions: HL-60
Method in brief: as §2

[24] = Cell cycle arrest in human HL60 cells assessed as accumulation at G0/G1 phase at 2.5 uM after 48 hrs by propidium iodide-staining based FACS analysis (reference value: 43.8 %); type: functional; conditions: HL-60
Method in brief: as §2

[25] = Cell cycle arrest in human HL60 cells assessed as accumulation at S phase at 2.5 uM after 24 hrs by propidium iodide-staining based FACS analysis (reference value: 48.9 %); type: functional; conditions: HL-60
Method in brief: as §2

SMILES: C=C(CC)C(=O)c1ccc(OCC(=O)NCCc2ccc(OC)c(OC)c2)c(Cl)c1Cl
- Ratio IC50 [1]: 4.2
- GSH reduction activity [2]: Active
- IC50 [3]: 1400 nM
- Activity [4]: Active
- Activity [5]: Active
- IC50 [6]: 500 nM
- IC50 [7]: 800 nM
- Activity [8]: Active
- Ratio IC50 [9]: 6.8
- Activity [10]: Active
- IC50 [11]: 3400 nM
- Activity [12]: Active

SMILES: C=C(CC)C(=O)c1ccc(OCC(=O)N2CCN(c3ccc(O)cc3)CC2)c(Cl)c1Cl
- Ratio IC50 [1]: 4
- IC50 [13]: 3900 nM
- Activity [14]: 0.4%
- Activity [15]: 16.5%
- Activity [16]: 33.8%
- Activity [17]: 6.1%
- IC50 [18]: 2300 nM
- Activity [4]: Active
- IC50 [19]: 800 nM
- Activity [20]: 2.9%
- IC50 [6]: 400 nM
- IC50 [7]: 800 nM
- IC50 [21]: 2000 nM
- IC50 [22]: 800 nM
- Activity [8]: Active
- Ratio IC50 [9]: 8
- Activity [23]: 41.7%
- Activity [24]: 49.3%
- IC50 [11]: 3200 nM
- Activity [25]: 49.3%

SMILES: C=C(CC)C(=O)c1ccc(OCC(=O)N2CCN(c3ccc(OP4(=O)OCCCO4)cc3)CC2)c(Cl)c1Cl
- Ratio IC50 [1]: 3.6
- IC50 [13]: 500 nM
- Activity [14]: 0%
- Activity [15]: 27.6%
- Activity [16]: 30.7%
- Activity [17]: 9.6%
- IC50 [18]: 3500 nM
- IC50 [19]: 900 nM
- Activity [20]: 2.6%
- IC50 [6]: 200 nM
- IC50 [7]: 350 nM
- IC50 [21]: 1000 nM
- IC50 [22]: 1900 nM
- Ratio IC50 [9]: 6.25
- Activity [23]: 40.7%
- Activity [24]: 41.7%
- IC50 [11]: 1250 nM
- Activity [25]: 47.1%

More lines, main results first:

- GSH reduction activity [2]: Active
SMILES: C=C(CC)C(=O)c1ccc(OCC(=O)N(C)CCc2ccc(OC)cc2)c(Cl)c1Cl
- Ratio IC50 [1]: 3
- IC50 [3]: 2300 nM
- Activity [4]: Active
- Activity [5]: Active
- IC50 [6]: 700 nM
- IC50 [7]: 1300 nM
- Activity [8]: Active
- Ratio IC50 [9]: 5.7
- Activity [10]: Active
- IC50 [11]: 4000 nM
- Activity [12]: Active

- GSH reduction activity [2]: Active
SMILES: C=C(CC)C(=O)c1ccc(OCC(=O)NCCc2ccc(OC)cc2)c(Cl)c1Cl
- Ratio IC50 [1]: 2.8
- IC50 [3]: 2400 nM
- Activity [4]: Active
- Activity [5]: Active
- IC50 [6]: 800 nM
- IC50 [7]: 1300 nM
- Activity [8]: Active
- Ratio IC50 [9]: 4.6
- Activity [10]: Active
- IC50 [11]: 3700 nM
- Activity [12]: Active
